Measured values from ChEMBL document CHEMBL2346534, “Design, synthesis and in vitro anti-proliferative activity of 4,6-quinazolinediamines as potent EGFR-TK inhibitors” (Eur J Med Chem, 2013).

Columns and labels:
Type in all cases: functional
[1] = tested on: SK-MEL-2; test: Cytotoxicity against human SK-MEL-2 cells assessed as cell growth at 10^-5 M after 48 hrs by SRB assay; conditions: SK-MEL-2, 48 h, read-out: Activity
In short: (§1)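 NCI 60-panel single-dose primary screen at 10^-5 M. Cells are grown in RPMI 1640 with 5% FBS and 2 mM L-glutamine and preincubated 24 h at 37 °C. Drug exposure is 48 h. Cells are TCA-fixed, stained with SRB and absorbance is read at 515 nm. Results are reported as percent growth of treated cells versus untreated controls, corrected using time-zero plates.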

[2] = tested on: MDA-MB-231; test: Cytotoxicity against human MDA-MB-231 cells assessed as cell growth at 10^-5 M after 48 hrs by SRB assay; conditions: MDA-MB-231, 48 h, read-out: Activity
In short: (§2)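 NCI 60 single-dose screen at 10^-5 M. Cells in RPMI 1640 with 5% FBS and 2 mM L-glutamine, preincubated 24 h at 37 °C/5% CO2. Drug from DMSO stock, then 48 h exposure. TCA fixation, SRB staining, absorbance at 515 nm. Result given as percent growth of treated cells relative to untreated control.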

[3] = tested on: MDA-MB-435; test: Cytotoxicity against human MDA-MB-435 cells assessed as cell growth at 10^-5 M after 48 hrs by SRB assay; conditions: MDA-MB-435, 48 h, read-out: Activity; in short: as §2
[4] = tested on: RPMI-8226; test: Cytotoxicity against human RPMI8226 cells assessed as cell growth at 10^-5 M after 48 hrs by SRB assay; conditions: RPMI-8226, 48 h, read-out: Activity; in short: as §1
[5] = tested on: HOP-92; test: Cytotoxicity against human HOP92 cells assessed as cell growth at 10^-5 M after 48 hrs by SRB assay; conditions: HOP-92, 48 h, read-out: Activity; in short: as §2
[6] = tested on: 786-0; test: Cytotoxicity against human 786-0 cells assessed as cell growth at 10^-5 M after 48 hrs by SRB assay; conditions: 786-0, 48 h, read-out: Activity; in short: as §2
[7] = tested on: UACC-62; test: Cytotoxicity against human UACC62 cells assessed as cell growth at 10^-5 M after 48 hrs by SRB assay; conditions: UACC-62, 48 h, read-out: Activity
In short: (§3)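 NCI primary single-dose screen at 10^-5 M. Cells grown in RPMI 1640 with 5% FBS and 2 mM L-glutamine, given 24 h before drug addition, then 48 h exposure at 37 °C, 5% CO2. Cells TCA-fixed, stained with SRB, read at 515 nm. Reported as percent growth of treated cells relative to untreated controls.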

[8] = tested on: NCI-H460; test: Cytotoxicity against human NCI-H460 cells assessed as cell growth at 10^-5 M after 48 hrs by SRB assay; conditions: NCI-H460, 48 h, read-out: Activity; in short: as §1
[9] = tested on: OVCAR-5; test: Cytotoxicity against human OVCAR5 cells assessed as cell growth at 10^-5 M after 48 hrs by SRB assay; conditions: OVCAR-5, 48 h, read-out: Activity; in short: as §1
[10] = tested on: MCF7; test: Cytotoxicity against human MCF7 cells assessed as cell growth at 10^-5 M after 48 hrs by SRB assay; conditions: MCF7, 48 h, read-out: Activity; in short: as §2
[11] = tested on: HCC 2998; test: Cytotoxicity against human HCC2998 cells assessed as cell growth at 10^-5 M after 48 hrs by SRB assay; conditions: HCC 2998, 48 h, read-out: Activity; in short: as §2
[12] = tested on: CCRF-CEM; test: Cytotoxicity against human CCRF-CEM cells assessed as cell growth at 10^-5 M after 48 hrs by SRB assay; conditions: read-out: Activity; in short: as §2
[13] = tested on: NCI-H23; test: Cytotoxicity against human NCI-H23 cells assessed as cell growth at 10^-5 M after 48 hrs by SRB assay; conditions: NCI-H23, 48 h, read-out: Activity; in short: as §1
[14] = tested on: PC-3; test: Cytotoxicity against human PC3 cells assessed as cell growth at 10^-5 M after 48 hrs by SRB assay; conditions: PC-3, 48 h, read-out: Activity; in short: as §1
[15] = tested on: SK-MEL-5; test: Cytotoxicity against human SK-MEL-5 cells assessed as cell growth at 10^-5 M after 48 hrs by SRB assay; conditions: SK-MEL-5, 48 h, read-out: Activity; in short: as §1
[16] = Cytotoxicity against human NCI-ADR-RES cells assessed as cell growth at 10^-5 M after 48 hrs by SRB assay; conditions: read-out: Activity; in short: as §1
[17] = tested on: OVCAR-3; test: Cytotoxicity against human OVCAR3 cells assessed as cell growth at 10^-5 M after 48 hrs by SRB assay; conditions: OVCAR-3, 48 h, read-out: Activity; in short: as §1
[18] = tested on: SK-MEL-28; test: Cytotoxicity against human SK-MEL-28 cells assessed as cell growth at 10^-5 M after 48 hrs by SRB assay; conditions: SK-MEL-28, 48 h, read-out: Activity; in short: as §1
[19] = tested on: U-251; test: Cytotoxicity against human U251 cells assessed as cell growth at 10^-5 M after 48 hrs by SRB assay; conditions: U-251, 48 h, read-out: Activity; in short: as §3
[20] = tested on: SF-539; test: Cytotoxicity against human SF539 cells assessed as cell growth at 10^-5 M after 48 hrs by SRB assay; conditions: SF-539, 48 h, read-out: Activity; in short: as §1
[21] = tested on: SN12C; test: Cytotoxicity against human SN12C cells assessed as cell growth at 10^-5 M after 48 hrs by SRB assay; conditions: read-out: Activity; in short: as §1
[22] = tested on: MDA-MB-468; test: Cytotoxicity against human MDA-MB-468 cells assessed as cell growth at 10^-5 M after 48 hrs by SRB assay; conditions: MDA-MB-468, 48 h, read-out: Activity; in short: as §1
[23] = tested on: A498; test: Cytotoxicity against human A498 cells assessed as cell growth at 10^-5 M after 48 hrs by SRB assay; conditions: A498, 48 h, read-out: Activity; in short: as §2
[24] = tested on: HOP-62; test: Cytotoxicity against human HOP62 cells assessed as cell growth at 10^-5 M after 48 hrs by SRB assay; conditions: HOP-62, 48 h, read-out: Activity; in short: as §2
[25] = tested on: K562; test: Cytotoxicity against human K562 cells assessed as cell growth at 10^-5 M after 48 hrs by SRB assay; conditions: K562, 48 h, read-out: Activity; in short: as §2
[26] = tested on: OVCAR-4; test: Cytotoxicity against human OVCAR4 cells assessed as cell growth at 10^-5 M after 48 hrs by SRB assay; conditions: OVCAR-4, 48 h, read-out: Activity; in short: as §1
[27] = tested on: OVCAR-8; test: Cytotoxicity against human OVCAR8 cells assessed as cell growth at 10^-5 M after 48 hrs by SRB assay; conditions: OVCAR-8, 48 h, read-out: Activity; in short: as §1
[28] = tested on: UO-31; test: Cytotoxicity against human UO31 cells assessed as cell growth at 10^-5 M after 48 hrs by SRB assay; conditions: UO-31, 48 h, read-out: Activity; in short: as §3
[29] = tested on: NCI-H226; test: Cytotoxicity against human NCI-H226 cells assessed as cell growth at 10^-5 M after 48 hrs by SRB assay; conditions: NCI-H226, 48 h, read-out: Activity; in short: as §1

Row | SMILES | growth at 10 µM [2] [%] | growth at 10 µM [3] [%] | growth at 10 µM [4] [%] | growth at 10 µM [6] [%] | growth at 10 µM [7] [%] | growth at 10 µM [8] [%] | growth at 10 µM [9] [%] | growth at 10 µM [10] [%] | growth at 10 µM [11] [%] | growth at 10 µM [12] [%] | growth at 10 µM [13] [%] | growth at 10 µM [14] [%] | growth at 10 µM [15] [%] | growth at 10 µM [16] [%] | growth at 10 µM [17] [%] | growth at 10 µM [18] [%] | growth at 10 µM [19] [%] | growth at 10 µM [20] [%] | growth at 10 µM [21] [%] | growth at 10 µM [22] [%] | further results
1 | C#Cc1cccc(Nc2ncnc3ccc(N/C=C(\C#N)C(=O)OCC)cc23)c1 | 97.2 | 92 | 101 | 91.7 | 104 | 100 | 89.5 | 96.8 | 102 | 103 | 98.2 | 91.4 | 89.4 | 100 | 78.7 | 103 | 85.4 | 97.8 | 97.1 | 40.4 | growth at 10 µM [1]: 123%; growth at 10 µM [5]: 90.3%; growth at 10 µM [23]: 82.5%; growth at 10 µM [24]: 99.9%; growth at 10 µM [25]: 96.4%; growth at 10 µM [26]: 94%; growth at 10 µM [27]: 94.8%; growth at 10 µM [28]: 58.6%; growth at 10 µM [29]: 89.8%
2 | NC(=O)Nc1ccc2ncnc(Nc3cccc(O)c3)c2c1 | 104 | 101 | 112 | 92.6 | 105 | 108 | 98.1 | 97.3 | 102 | 108 | 100 | 102 | 101 | 96.8 | 82.8 | 114 | 87.8 | 109 | 94.9 | 67.9 | growth at 10 µM [5]: 78%; growth at 10 µM [23]: 77.4%; growth at 10 µM [24]: 92.8%; growth at 10 µM [25]: 103%; growth at 10 µM [26]: 112%; growth at 10 µM [27]: 98.9%; growth at 10 µM [28]: 80.1%; growth at 10 µM [29]: 102%
3 | CCOC(=O)/C(C#N)=C\Nc1ccc2ncnc(Nc3ccccc3Cl)c2c1 | 86.9 | 100 | 84.3 | 91.3 | 107 | 98.7 | 90.1 | 110 | 117 | 93.1 | 103 | 98.8 | 88.3 | 99.6 | 95.3 | 119 | 96.3 | 111 | 98.8 | 34.7 | growth at 10 µM [1]: 106%; growth at 10 µM [5]: 70.4%; growth at 10 µM [23]: 63.7%; growth at 10 µM [24]: 99.1%; growth at 10 µM [25]: 88.6%; growth at 10 µM [26]: 124%; growth at 10 µM [27]: 105%; growth at 10 µM [28]: 66.7%; growth at 10 µM [29]: 116%
4 | CCOC(=O)/C(C#N)=C\Nc1ccc2ncnc(Nc3ccc(Cl)cc3)c2c1 | 93.1 | 70.5 | 62.9 | 83.1 | 103 | 70 | 92.8 | 111 | 101 | 50.1 | 92.5 | 60.6 | 72 | 72 | 50.2 | 105 | 84.7 | 103 | 87 | 26.6 | growth at 10 µM [1]: 105%; growth at 10 µM [23]: 53.1%; growth at 10 µM [24]: 107%; growth at 10 µM [25]: 61.4%; growth at 10 µM [26]: 89%; growth at 10 µM [27]: 83.3%; growth at 10 µM [28]: 43%; growth at 10 µM [29]: 99.3%
5 | NC(=O)Nc1ccc2ncnc(Nc3ccc(Cl)cc3)c2c1 | 89.3 | 97.8 | 101 | 85.9 | 87.9 | 88 | 83.6 | 86.5 | 97.9 | 96 | 100 | 79 | 89.2 | 88.7 | 74.2 | 106 | 95.7 | 95.7 | 81.9 | -7.15 | growth at 10 µM [1]: 127%; growth at 10 µM [5]: 74.2%; growth at 10 µM [23]: 43.4%; growth at 10 µM [24]: 86.2%; growth at 10 µM [25]: 71.4%; growth at 10 µM [26]: 91.9%; growth at 10 µM [27]: 89.5%; growth at 10 µM [28]: 58%; growth at 10 µM [29]: 99.8%
6 | CCOC(=O)/C(C#N)=C\Nc1ccc2ncnc(Nc3ccc(Cl)cc3Cl)c2c1 | 85.2 | 75.7 | 79.5 | 82.6 | 90 | 84.8 | 82.2 | 87.6 | 119 | 70.9 | 99.5 | 59.3 | 78.3 | 85.4 | 67.6 | 109 | 81.3 | 92.7 | 89.5 | 56.4 | growth at 10 µM [1]: 110%; growth at 10 µM [5]: 56.5%; growth at 10 µM [23]: 48.7%; growth at 10 µM [24]: 101%; growth at 10 µM [25]: 59.7%; growth at 10 µM [26]: 95.1%; growth at 10 µM [27]: 87%; growth at 10 µM [28]: 42%; growth at 10 µM [29]: 99.8%
